The nature of assay [1]: Growth inhibition of human MM1S cells after 72 hrs by CellTiter-Glo luminescent cell viability assay. To be noted: MM1.S.
The next assay concerns MV4-11. Kind of assay: Growth inhibition of human MV4-11 cells after 72 hrs by CellTiter-Glo luminescent cell viability assay. To be noted: MV4-11, 72 h.
The test system of the next assay is HT-29. Kind of assay: Growth inhibition of human HT-29 cells after 72 hrs by SRB assay. The format is functional, cell-based. The note with it: HT-29, 72 h. A digest of the protocol: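 HT-29 cells are grown in McCoy's 5A with 10% FBS at 37 °C, 5% CO2. DMSO stocks (0.01 mol/L) are diluted in normal saline just before use. Cells are treated in triplicate with gradient concentrations for 72 h at 37 °C.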

Assay [2] has as its target Bromodomain-containing protein 4 (Homo sapiens, UniProt O60885). Kind of assay: Inhibition of BRD4(1) (unknown origin) incubated for 4 hrs by (+)-JQ1 fluorescent ligand based fluorescence anisotrophy.

The term IC50 denotes the concentration that inhibits the measured activity by half.

Consider `Nc1cc(-c2csc(=O)[nH]2)cc(S(=O)(=O)NC2CCCC2)c1`, for which the IC50 came to 3.58 µM in assay [1], 0.689 µM in the assay on MV4-11, 6.15 µM with HT-29 and 0.46 µM in assay [2].
As for `O=c1[nH]c(-c2cccc(S(=O)(=O)NC3CCOC3)c2)cs1` (stereo not drawn), half-maximal inhibition in assay [2] (IC50) was put at 5.82 µM.
The same measure, in the same setting: for `O=c1[nH]c(-c2cccc(S(=O)(=O)NCc3ccccc3)c2)cs1` the value was more than 10 µM.
Regarding `COCC(=O)Nc1ccc(-c2csc(=O)[nH]2)cc1S(=O)(=O)NC1CCCC1`, the IC50 is 2.31 µM in assay [1], 0.681 µM in the assay with MV4-11, 24.6 µM in the assay with HT-29 and 0.4 µM in assay [2].
As for `O=c1[nH]c(-c2cccc(S(=O)(=O)NCC3CCCO3)c2)cs1` (stereo not drawn), in assay [2], the IC50 came out at 9.31 µM. That is a single-digit micromolar value.
As for `Cc1c(NC(=O)C2CC2)cc(-c2csc(=O)[nH]2)cc1S(=O)(=O)NC1CCCC1`, the IC50 was found to be 1.76 µM in assay [1], 0.45 µM in the assay on MV4-11, 28.5 µM in the assay with HT-29 and 0.22 µM in assay [2].
Turning to `O=c1[nH]c(-c2cccc(S(=O)(=O)Nc3ccon3)c2)cs1`, in assay [2], the IC50 stood at 7.34 µM.
The same measure, in the same setting: for `O=c1[nH]c(-c2cccc(S(=O)(=O)NC3CC3)c2)cs1` the value was 2.26 µM.
As to `CCCC(=O)Nc1cc(-c2csc(=O)[nH]2)cc(S(=O)(=O)NC2CCCC2)c1C`, the IC50 with HT-29 was found to be 23.5 µM; in assay [2], 0.93 µM.
Take `O=c1[nH]c(-c2ccc(Cl)c(S(=O)(=O)NC3CCCC3)c2)cs1`: the IC50 in assay [1] was determined as 3.37 µM; with MV4-11 it was 0.341 µM; in the assay on HT-29, 23.7 µM; in assay [2], 0.25 µM.
For `COc1ccc(NS(=O)(=O)c2cccc(-c3csc(=O)[nH]3)c2)cc1`, the IC50 in assay [2] was more than 10 µM.
The compound `O=c1[nH]c(-c2cccc(S(=O)(=O)NCCc3cccs3)c2)cs1` registered an IC50 in assay [2] of more than 10 µM.
In the case of `O=c1[nH]c(-c2ccc(F)c(S(=O)(=O)NC3CCCC3)c2)cs1`, the IC50 with HT-29 is 35.2 µM; in assay [2] it was 0.5 µM.
In the case of `Cc1c(NC(=O)c2cccs2)cc(-c2csc(=O)[nH]2)cc1S(=O)(=O)NC1CCCC1`, the IC50 was found to be 4.09 µM in assay [1], 0.602 µM with MV4-11, 20.1 µM with HT-29 and 0.79 µM in assay [2].
On to `O=C(Nc1ccc(-c2csc(=O)[nH]2)cc1S(=O)(=O)NC1CCCC1)C1CC1`, for which the figures for the IC50 (with HT-29; in assay [2]) were 13 µM and 0.8 µM, respectively.
Turning to `O=c1[nH]c(-c2ccccc2F)cs1`, in assay [2], the IC50 is more than 100 µM.
Still for that read-out and setting: under `Nc1ccc(NS(=O)(=O)c2cccc(-c3csc(=O)[nH]3)c2)cc1` stands 8.33 µM.
Same read-out and setting: for `O=c1[nH]c(-c2cccc(S(=O)(=O)NC3CCCCC3)c2)cs1` the value was 2.06 µM.
As for `CCCC(=O)Nc1cc(-c2csc(=O)[nH]2)cc(S(=O)(=O)NC2CCCC2)c1`, the IC50 stood at 2.53 µM in assay [1], 0.791 µM with MV4-11, 13.9 µM with HT-29 and 0.17 µM in assay [2].
`O=c1[nH]c(-c2cccc(S(=O)(=O)NC3CCCC3)c2)cs1` had an IC50 in assay [2] of 1.4 µM. This lies in the single-digit micromolar range.
For the compound `O=c1[nH]c(-c2cc(Br)cc(S(=O)(=O)NC3CCCC3)c2)cs1`, the IC50 was 57.1 µM with HT-29 and 0.3 µM in assay [2].

(Values after ChEMBL document CHEMBL3407418, “Fragment-based drug discovery of 2-thiazolidinones as BRD4 inhibitors: 2. Structure-based optimization” (J Med Chem, 2015).)
